Assay results gathered from unrelated publications.
Compare with care: the assays were run in different laboratories.
Read-out: cell growth or viability

For `COc1ccc(COC[C@@](O)(CNCc2ccccc2)[C@@H]2CC[C@@H](C)C[C@H]2OCc2ccc(OC)cc2)cc1`, the inhibition was 98% (A2780; MTT; 10 µM, 72 h).
`O=C(c1ccc(Oc2ccc(-c3ccccc3)cc2)c([N+](=O)[O-])c1)C(Cl)Cl` gave an inhibition of 97.5% (NCI-H1650; MTT; 2.5 µM).
The GI50 of `C=CC(=O)c1cccnc1Nc1cccc(C(F)(F)F)c1` is reported as 5110 nM (NCI-H28; CCK-8; 72 h).
With `C[C@@H]1CC[C@@H]([C@](C)(O)Cn2ccnc2)[C@H](OCc2ccccc2)C1` the inhibition was 39.5% (A2780; MTT; 30 µM, 72 h).
The IC50 of `COc1ccc(C(=O)Nc2ccc(-n3cc(CNc4nc(OC)nc(OC)n4)nn3)cc2)cc1` is reported as 722 nM (Caco-2; MTT; 72 h).
The EC50 of `C=CC(=O)NC1CCN(c2ncc3ncnc(Nc4ccc(Oc5ccc6c(c5)ncn6C)c(C)c4)c3n2)CC1` is reported as 11.8 nM (LoVo).
With `C[C@@H]1CC[C@@H]([C@@](O)(CNCc2ccccc2)COCc2ccc(F)cc2)[C@H](OCc2ccc(F)cc2)C1` the inhibition was 98.5% (A2780; MTT; 30 µM, 72 h).
With `CC(=O)OCCCOc1ccc(C(=O)C(Cl)Cl)cc1[N+](=O)[O-]` the inhibition was 39.6% (NCI-H1650; MTT; 2.5 µM).
The inhibition of `C=C(COCc1ccc(OC)cc1)[C@@H]1CC[C@@H](C)C[C@H]1OCc1ccc(OC)cc1` is reported as 27.4% (A2780; MTT; 30 µM, 72 h).
With `O=C(c1ccc(Oc2ccc(Br)cc2)c([N+](=O)[O-])c1)C(Cl)Cl` the inhibition was 96.1% (NCI-H1650; MTT; 2.5 µM).
`COc1ccc(COC[C@@](O)(CNCc2ccc(F)cc2)[C@@H]2CC[C@@H](C)C[C@H]2OCc2ccc(OC)cc2)cc1` has an inhibition of 100% (A2780; MTT; 30 µM, 72 h).
`O=C1CC[C@@H](COc2ccc(C(=O)C(Cl)Cl)cc2[N+](=O)[O-])N1` gave an inhibition of 29.8% (NCI-H1650; MTT; 2.5 µM).
With `O=C(NO)c1ccc(CNc2nc3cccc(-c4ccc5c(c4)OCO5)n3n2)cc1` the GI50 was 510 nM (HT-29; SRB).
The IC50 of `COc1ccc(NC(=O)c2ccc(-n3cc(CNc4nc(OC)nc(OC)n4)nn3)cc2)cc1` is reported as 435 nM (Caco-2; MTT; 72 h).
With `CC(=O)Nc1ccc(Oc2ccc(C(=O)C(Cl)Cl)cc2[N+](=O)[O-])cc1` the inhibition was 97.6% (NCI-H1650; MTT; 2.5 µM).
`O=C(O)c1ccccc1Nc1cccc(C(F)(F)F)c1` has a GI50 of > 40000 nM (NCI-H28; CCK-8; 72 h).
The inhibition of `C[C@@H]1CC[C@@H]([C@](C)(O)CNCc2ccccc2)[C@H](OCc2ccccc2)C1` is reported as 91.6% (A2780; MTT; 10 µM, 72 h).
With `COc1cccc2c1C(=O)c1c(O)c3c(c(O)c1C2=O)C[C@@](O)(C(=O)CO)C[C@@H]3O[C@H]1C[C@H](N)[C@H](O)[C@H](C)O1` the viability was 62.1% (Caco-2; MTT; 6.25 µg/mL, 48 h, serum-free).
`COc1nc(NCc2cn(-c3ccc(NC(=O)c4ccc(Br)cc4)cc3)nn2)nc(OC)n1` has an IC50 of 689 nM (Caco-2; MTT; 72 h).
The IC50 of `C=C(F)C(=O)N1CCN(c2nc(OC[C@@H]3CCCN3C)nc3c2CCN(c2cccc4cccc(Cl)c24)C3)C[C@@H]1CC#N` is reported as > 10000 nM (HCC44; ATP luminescence).
With `O=C(c1ccc(Oc2cccc(-c3ccccc3)c2)c([N+](=O)[O-])c1)C(Cl)Cl` the inhibition was 97.2% (NCI-H1650; MTT; 2.5 µM).
`C[C@@H]1CC[C@@H]([C@](O)(CNCc2ccccc2)COCc2ccccc2)[C@H](OCc2ccccc2)C1` has an inhibition of 90.4% (A2780; MTT; 10 µM, 72 h).
For `C=CC(=O)N1CCN(c2nc(=O)n(-c3c(C)ccnc3C(C)C)c3nc(-c4c(O)cccc4F)c(F)cc23)[C@@H](C)C1`, the IC50 was 90.1 nM (NCI-H2122; ATP luminescence).
`O=C(c1ccc(Oc2ccc(OCc3ccccc3)cc2)c([N+](=O)[O-])c1)C(Cl)Cl` has an inhibition of 96.9% (NCI-H1650; MTT; 2.5 µM).
For `C[C@@H]1CC[C@@H]([C@](O)(CNCc2ccc(F)cc2)COCc2ccc(F)cc2)[C@H](OCc2ccc(F)cc2)C1`, the inhibition was 95.3% (A2780; MTT; 30 µM, 72 h).
For `O=C(c1ccc(Oc2ccc3c(c2)OCO3)c([N+](=O)[O-])c1)C(Cl)Cl`, the inhibition was 84.4% (NCI-H1650; MTT; 2.5 µM).
`COc1nc(NCc2cn(-c3ccc(C(=O)Nc4ccc([N+](=O)[O-])cc4)cc3)nn2)nc(OC)n1` gave an IC50 of 724 nM (Caco-2; MTT; 72 h).
